Results as given in ChEMBL document CHEMBL1142940, “Use of simple docking methods to screen a virtual library for heteroactivators of cytochrome P450 2C9” (J Med Chem, 2007).
Values joined by “and” are separate entries in the source; they are usually repeats but may differ in a detail not shown here. Identical values can stand only once.

What follows are molecules tested against T1, CYP2C9 (Homo sapiens, UniProt P11712) (assay: Inhibition of human CYP2C9 assessed as (S)-Flurbiprofen hydroxylation at 100 uM). Settings: probe (S)-flurbiprofen.
T1 sequence (P11712 whole entry): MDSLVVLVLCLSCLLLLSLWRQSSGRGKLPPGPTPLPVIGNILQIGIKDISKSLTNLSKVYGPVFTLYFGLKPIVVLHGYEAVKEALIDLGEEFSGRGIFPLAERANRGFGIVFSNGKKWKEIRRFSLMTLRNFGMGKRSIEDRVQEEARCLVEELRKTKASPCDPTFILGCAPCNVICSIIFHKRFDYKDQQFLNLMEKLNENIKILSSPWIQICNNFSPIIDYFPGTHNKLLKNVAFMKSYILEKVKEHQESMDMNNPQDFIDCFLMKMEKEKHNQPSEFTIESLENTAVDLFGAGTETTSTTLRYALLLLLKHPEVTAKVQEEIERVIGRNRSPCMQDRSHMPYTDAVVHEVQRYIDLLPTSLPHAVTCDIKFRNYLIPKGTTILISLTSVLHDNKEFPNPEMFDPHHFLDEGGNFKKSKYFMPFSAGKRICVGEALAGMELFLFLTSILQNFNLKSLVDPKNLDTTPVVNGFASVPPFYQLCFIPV
Assay type: ADME
Method in brief: (§1)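 Reconstituted CYP2C9 (5 pmol) in 0.2 mL incubations with 20 μM (S)-flurbiprofen held constant, 50 mM potassium phosphate pH 7.4, 37 °C for 20 min. Test compounds diluted in DMSO (1% final in all reactions, controls included), screened on a log scale from 0.001–1000 μM depending on solubility. 4′-OH flurbiprofen formation measured after quench. Triplicate reactions.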
For `O=C(c1ccc(F)cc1)c1cnc2sccn12`, the inhibition at 100 µM was 50%. In the case of `CN1C(=O)N(c2ccc(Cl)c(Cl)c2)C(=N)C1=S`, the inhibition at 100 µM is reported as 50%.

The molecules below were run against T1, CYP2C9 (assay: (§2) Activation of human CYP2C9 assessed as (S)-Flurbiprofen hydroxylation). Settings: probe (S)-flurbiprofen.
Assay type: ADME
Design: concentration or dose not given beside the values
Method in brief: as §1
`CC(=O)Oc1ccc(S(=O)(=O)c2ccc(OC(C)=O)cc2)cc1` was tested, and the activity was 8%. In the case of `Cc1ccc(S(=O)(=O)c2ccc(C)cc2)cc1`, the activity is reported as 50.6%. `NCC(=O)Nc1ccc2ccccc2c1` was tested, and the activity was 4.4%. `Cc1cccc(C(=O)[C@@H](O)c2cccc(C)n2)n1` showed an activity of 46%. `Cn1c(=O)[nH]c(=O)c2ncn(CC(=O)c3ccc(F)cc3)c21` gave an activity of 7.7%. For `[O-][S+](c1ccccc1)c1ccccc1`, the activity was 3.5%. Work on `Cc1ccc([C@@H]2NC(=O)c3ccccc3N2)cc1` yielded an activity of 6.6%. Work on `Cn1c(=O)c2c(ncn2CN2CCCC2)n(C)c1=O` yielded an activity of 3%. `O=S(=O)(c1ccc(O)cc1)c1ccc(O)cc1` was tested, and the activity was 95%. `O=S(=O)(c1ccccc1)c1ccccc1` [(PHENYLSULFONYL)BENZENE] showed an activity of 40%.

Each molecule was assayed against T2, Cytochrome P450 2C9 (Homo sapiens, UniProt P11712) (assay: as §2). Settings: not given.
T2 sequence (P11712 whole entry): as above
Assay type: ADME
Design: concentration or dose not given beside the values
Method in brief: as §1
`Nc1ccc(S(=O)(=O)c2ccc(N)cc2)cc1` [DAPSONE] was tested, and the activity was 95% and 64.1%.

These molecules were tested against T2, Cytochrome P450 2C9 (assay: Activation of human CYP2C9 assessed as (S)-Flurbiprofen hydroxylation). Settings: not given.
Design: concentration or dose not given beside the values
`O=C(O)c1ccc(S(=O)(=O)c2ccc(C(=O)O)cc2)cc1` was tested, and the activity was -5%. Molecule `Nc1ccc(S(=O)(=O)c2ccc([N+](=O)[O-])cc2)cc1` has an activity of -10.6%. In the case of `COc1ccc(S(=O)(=O)c2ccc(OC)cc2)cc1`, the activity is reported as -25%. With `c1ccc2c(c1)sc1ccccc12` [DIBENZOTHIOPHENE] the activity was -10.6%. Work on `Nc1ccc(S(=O)(=O)Nc2ncccn2)cc1` [SULFADIAZINE] yielded an activity of -17.1%. In the case of `Cc1cc(C)nc(NS(=O)(=O)c2ccc(N)cc2)n1` [SULFAMETHAZINE], the activity is reported as -18.8%.

These molecules were tested against T1, CYP2C9 (assay: Inhibition of human CYP2C9 assessed as (S)-Flurbiprofen hydroxylation at 1 uM). Settings: probe (S)-flurbiprofen.
Assay type: ADME
Method in brief: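 Reconstituted CYP2C9 (5 pmol) in 0.2 mL incubations with 20 μM (S)-flurbiprofen held constant, in 50 mM potassium phosphate pH 7.4. Run at 37 °C for 20 min, then quenched, and 4′-OH flurbiprofen formation measured. Test compounds were dosed from DMSO on a log scale, with 1% DMSO final in all reactions, in triplicate. Activity is reported as % change versus control.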
In the case of `Nc1cc(N)c(N)cc1N`, the inhibition at 1 µM is reported as 50%.
